hK5 inh: inhibitors of human kallikrein 5. Q9Y337. recombinant hK5, fluorogenic AMC substrate cleavage. inhibition, % at 5 µM. 210,000 compounds, 0.59% hits;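 active = inhibition of 40% or more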;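 also: 0% = enzyme controls without compound and 100% = no-enzyme blanks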
FXIIa inh: inhibitors of human coagulation factor XIIa | purified FXIIa, Boc-QGR-AMC fluorogenic substrate, 2 h | P00748 | inhibition, % at 5 µM | 220,000 compounds, 0.3% hits | AID 800; in the data active = inhibition above about 40%;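 also: 0% = enzyme with no compound and 100% = blank without enzyme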
Target sequence (P00748 20-372 limits assumed): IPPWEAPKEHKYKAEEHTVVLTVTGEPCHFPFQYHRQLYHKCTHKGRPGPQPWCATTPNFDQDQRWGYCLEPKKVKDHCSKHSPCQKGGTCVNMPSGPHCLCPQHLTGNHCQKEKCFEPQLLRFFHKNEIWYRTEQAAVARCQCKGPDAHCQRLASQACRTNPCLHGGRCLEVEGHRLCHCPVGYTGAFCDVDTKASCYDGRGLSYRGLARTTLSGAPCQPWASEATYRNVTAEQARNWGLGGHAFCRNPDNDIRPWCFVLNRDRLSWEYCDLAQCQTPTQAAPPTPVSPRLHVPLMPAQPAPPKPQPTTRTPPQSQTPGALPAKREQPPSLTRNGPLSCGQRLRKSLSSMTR
Target sequence (P00748 373-615 limits assumed): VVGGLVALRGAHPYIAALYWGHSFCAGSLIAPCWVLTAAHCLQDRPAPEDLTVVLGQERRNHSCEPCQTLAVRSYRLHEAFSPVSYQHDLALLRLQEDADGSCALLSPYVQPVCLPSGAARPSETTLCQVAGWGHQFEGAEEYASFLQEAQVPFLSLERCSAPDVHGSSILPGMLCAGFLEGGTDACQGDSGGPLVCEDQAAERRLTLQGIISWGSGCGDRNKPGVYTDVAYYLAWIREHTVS
FXIa inh: blocks human coagulation factor XIa protease activity. 220,000 compounds, 0.14% hits. purified FXIa, Boc-Glu-Ala-Arg-AMC fluorogenic substrate. inhibition, % at 5 µM;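 active = inhibition of at least 40%; inactive = inhibition below 40%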;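 also: fluorescence of freed AMC excited at 355 nm; 0% = enzyme without compound and 100% = no enzyme blank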
Furin inhibitor: human furin inhibition; P09958; purified furin, fluorogenic substrate cleavage; inhibition, % at 20 µM or 30 µM; 220,000 compounds, 0.061% hits; in the data active = inhibition above about 25%
thrombin 1536: inhibitors of human thrombin | P00734 | alpha-thrombin, Boc-VPR-AMC fluorogenic substrate cleavage | inhibition, % at 5 µM | 220,000 compounds, 0.26% hits | AID 1046;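 active = inhibition at or above 40%; inactive = inhibition below 40%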;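 also: 0% = enzyme with no compound and 100% = wells without enzyme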
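Material: Human alpha-thrombin protein | Buffer or medium: pH 7.5 Tris-saline with Tween 20 | Reagent: Boc-VPR-AMC substrate, 15 µM final | Schedule: Reaction at ambient temperature | Detection: AMC fluorescence at 355 nm excitation and 460 nm emission | Evaluation: Percent inhibition scaled between no-compound controls and no-enzyme blanks | Controls: no-compound enzyme wells and no-enzyme blanks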
HSV augment: HSV replication enhancement | HSV replication augmentation in cells, fold increase | maximum fold increase | 220,000 compounds, 0.005% hits | AID 1956; in the data active = maximum fold increase above about 1.5; tested in PC3 cells
* marks the source's active call; other numbers are inactive results; i = inactive; x = no result given. Compounds with a hit are over-represented: about 1% of the library has one in this group of screens.

SMILES	hK5 inh	FXIIa inh	FXIa inh	Furin inhibitor	thrombin 1536	HSV augment
CCNc1nc(SC(C)C(=O)OC)nc(N2CCOCC2)n1 (centres undefined)	115*	-2	-5	-11	-1	i
COc1ccc(S(=O)(=O)NC(C)C(=O)Nc2cccc(C(C)=O)c2)cc1 (centres undefined)	-10	4	-14	-4	47*	i
CCCCOC(=O)c1ccc(NC(=O)CSc2nnnn2C)cc1	-3	7	-1	-11	8	i
COC(=O)CNC(=O)C(Cc1c[nH]c2ccccc12)NC(=O)OC(C)(C)C (centres undefined)	44*	18	0	-6	22	i
Cc1cc(C)c(C)c(S(=O)(=O)Nc2ccccc2C(=O)NCCCn2ccnc2)c1C	-6	15	7	-6	4	i
O=C(NNC1=NCCCCC1)Nc1cccc(Cl)c1	24	42*	47*	-3	40*	i
Nc1ccc(S(=O)(=O)N2CCCC2C(=O)O)cc1 (centres undefined)	-2	5	-1	-14	-1	i
COc1cc(NC(=O)COC(=O)c2n[nH]c3ccccc23)c(C)cc1[N+](=O)[O-]	-2	2	2	-16	-3	i
COc1ccccc1N(C)S(=O)(=O)c1ccc(C(=O)OCC(=O)NCc2cccs2)cc1	-2	7	-2	-22	-4	i
CC1=C(C(=O)OCC2CCCO2)C(c2ccc(C)o2)C2=C(CC(c3ccc(F)cc3)CC2=O)N1 (centres undefined)	-10	51*	36	-15	3	i
COC(=O)c1sc(-c2cccs2)cc1NC(=O)/C=C/C(=O)O	5	12	6	-20	0	i
COc1ccc(N2CC(C(=O)Nc3nnc(SCC(=O)c4ccccc4)s3)CC2=O)cc1 (centres undefined)	63*	15	11	2	24	i
CCOc1ccc(-n2c(SCC(N)=O)nc3c([nH]c4ccccc43)c2=O)cc1	44*	8	4	-11	16	i
O=C(CSC1c2ccccc2C(=O)N1c1ccccc1)N1CCOCC1 (centres undefined)	3	32	18	-11	1	i
CCC(C)NCCOc1cc(C)cc(C)c1C (centres undefined)	31	x	35	-10	56*	i
CN(C)c1ccc(/C=N/NC(=O)CCCCCNC(=O)c2ccccc2)cc1	80*	21	7	16	15	i
CCOC(=O)c1[nH]c(C)c(C(=O)Nc2ccc(C)cc2C)c1C	80*	21	10	-5	-1	i
O=[N+]([O-])c1ccc2c(c1)c1ccccc1n2CCO	23	50*	24	6	39	i
COC(=O)c1ccc(Cn2nc(C)c(Cl)c2C)o1	2	12	16	29*	4	i
Cc1c(NC(=O)CNCc2ccc3c(c2)OCO3)c(=O)n(-c2ccccc2)n1C	-7	4	-5	-28	-9	i
CCc1nc2ccccc2c(C(=O)OCC(=O)C(C)(C)C)c1C	32	27	29	3	47*	i
Cn1c(-c2ccccc2)c(C=O)c2ccccc21	6	11	0	-42	-9	i
C=CCc1cccc(/C=N/NC(=O)c2ccccc2Br)c1O	x	4	-1	-19	-1	i
COc1ccc(Oc2ccccc2/C=N/O)cc1	117*	0	1	-13	-1	i
CN(C)S(=O)(=O)c1cccc(NC(=S)N2CCCCC2CO)c1 (centres undefined)	-5	2	4	-22	x	i
Cc1nn(C)c(C)c1CN(C)C(=O)CCCC(=O)O	1	34	21	25*	2	i
Cc1ccc(-n2nnnc2SCC(=O)N2CCc3ccccc3C2)cc1	-21	5	7	-17	4	i
O=C(c1ccc(Cl)cc1)C1C2C(=O)N(c3ccccc3)C(=O)C2C2CCCN21 (centres undefined)	5	12	16	-18	10	i
Cc1nn(-c2ccccc2)c(C)c1/C=C/C(=O)OCC(=O)N(C)C1CCS(=O)(=O)C1 (centres undefined)	-24	-6	-1	-14	-3	i
CCN1C(=O)/C(=C\N(C)C)S/C1=N\S(=O)(=O)c1ccc(C)cc1	3	13	0	-16	-4	i

Screening results deposited in PubChem BioAssay by several laboratories.
